Results from ChEMBL document CHEMBL1155615, “Bioactive saponins from Swartzia schomburgkii from the suriname rainforest” (J Nat Prod, 2000).
Values after ≈ are worked out from the molar mass of the structure shown.

Experiments:
Saccharomyces cerevisiae [1] = assay: Antimicrobial activity against Saccharomyces cerevisiae I138; format: functional
Saccharomyces cerevisiae [2] = assay: Antimicrobial activity against Saccharomyces cerevisiae J140; format: functional
Saccharomyces cerevisiae [3] = assay: Antimicrobial activity against Saccharomyces cerevisiae I353; format: functional
M109 = assay: Cytotoxicity against mouse M109 cells; format: functional, cell-based
In short: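 In vitro antitumor cytotoxicity assay using the murine Madison lung carcinoma line M-109.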

Work on CC1(C)CC[C@]2(C(=O)O)CC[C@]3(C)C(=CC[C@@H]4[C@@]5(C)CC[C@H](O[C@@H]6O[C@H](CO)[C@@H](O)[C@H](O)[C@H]6O)[C@@](C)(CO)[C@@H]5CC[C@]43C)[C@@H]2C1 [Hederagenin-3-O-beta-D-glucopyranoside] yielded an IC12 (Saccharomyces cerevisiae [1]) of 125 µg/mL, an IC12 (Saccharomyces cerevisiae [2]) of 200 µg/mL and an IC12 (Saccharomyces cerevisiae [3]) of 280 µg/mL.
In the case of CC1(C)CC[C@]2(C(=O)O)CC[C@]3(C)C(=CC[C@@H]4[C@@]5(C)CC[C@H](O[C@@H]6O[C@H](CO)[C@@H](O)[C@H](O[C@@H]7O[C@H](CO)[C@@H](O)[C@H](O)[C@H]7O)[C@H]6O[C@@H]6OC[C@@H](O)[C@H](O)[C@H]6O)C(C)(C)[C@@H]5CC[C@]43C)[C@@H]2C1 [SWARTZIATRIOSIDE], the IC12 (Saccharomyces cerevisiae [1]) is reported as 120 µg/mL, the IC12 (Saccharomyces cerevisiae [2]) is reported as 260 µg/mL and the IC50 (M109) is reported as 24.3 µg/mL (≈ 26.6 µM). For the same compound, the IC12 (Saccharomyces cerevisiae [3]) was 430 µg/mL.
Work on CC1(C)CC[C@]2(C(=O)O)CC[C@]3(C)C(=CC[C@@H]4[C@@]5(C)CC[C@H](O[C@@H]6O[C@H](CO)[C@@H](O)[C@H](O)[C@H]6O[C@@H]6O[C@H](CO)[C@@H](O)[C@H](O)[C@H]6O)C(C)(C)[C@@H]5CC[C@]43C)[C@@H]2C1 [ACUTOSIDE A] yielded an IC12 (Saccharomyces cerevisiae [1]) of 75 µg/mL, an IC12 (Saccharomyces cerevisiae [2]) of 130 µg/mL and an IC50 (M109) of 28.7 µg/mL (≈ 36.7 µM). For the same compound, the IC12 (Saccharomyces cerevisiae [3]) was 110 µg/mL.
CC1(C)CC[C@]2(C(=O)O)CC[C@]3(C)C(=CC[C@@H]4[C@@]5(C)CC[C@H](O[C@@H]6O[C@H](CO)[C@@H](O)[C@H](O[C@@H]7O[C@H](CO)[C@@H](O)[C@H](O)[C@H]7O)[C@H]6O)[C@@](C)(CO)[C@@H]5CC[C@]43C)[C@@H]2C1 gave an IC12 (Saccharomyces cerevisiae [1]) of 400 µg/mL, an IC12 (Saccharomyces cerevisiae [2]) of 600 µg/mL and an IC50 (M109) of 15.5 µg/mL (≈ 19.4 µM). The IC12 (Saccharomyces cerevisiae [3]) was 1000 µg/mL.
Work on CC1(C)CC[C@]2(C(=O)O)CC[C@]3(C)C(=CC[C@@H]4[C@@]5(C)CC[C@H](O[C@@H]6O[C@H](CO)[C@@H](O)[C@H](O[C@@H]7O[C@H](CO)[C@@H](O)[C@H](O)[C@H]7O)[C@H]6O[C@@H]6O[C@H](CO)[C@@H](O)[C@H](O)[C@H]6O)C(C)(C)[C@@H]5CC[C@]43C)[C@@H]2C1 [ANCHUSOSID 2] yielded an IC12 (Saccharomyces cerevisiae [1]) of 120 µg/mL, an IC12 (Saccharomyces cerevisiae [2]) of 200 µg/mL and an IC12 (Saccharomyces cerevisiae [3]) of 270 µg/mL.
